This note sets out measurements from ChEMBL document CHEMBL1156370, “Leishmanicidal, antiplasmodial, and cytotoxic activity of novel diterpenoid 1,2-quinones from Perovskia abrotanoides: new source of tanshinones” (J Nat Prod, 2001).

The test system of test [1] is Leishmania major. Nature of the test: Antileishmanial activity against Leishmania major promastigotes assessed as inhibition of [3H]thymidine uptake after 2 hrs by liquid scintillation counting. It is filed as functional, organism-based. Summed up: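 WHO reference vaccine strain promastigotes kept at 26 °C in RPMI 1640 with 25 mM HEPES, 4 mM L-glutamine, gentamicin, 10% heat-inactivated FCS. Compounds from DMSO stock diluted in medium, incubated with 1 × 10^7 promastigotes/mL for 2 h; [3H]thymidine then added, 18 h further incubation, harvest, scintillation counting of incorporated label.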

Test [2] deals with Plasmodium falciparum. Nature of the test: Antimalarial activity after 24 hrs against chloroquine-sensitive Plasmodium falciparum 3D7 by [3H]phenylalanine uptake.
Test [3] in a line: Cytotoxicity against drug-sensitive human KB-3-1 cells after 48 hrs by MTS/PMS assay. It is filed as functional, cell-based. As to conditions: KB 3-1, 48 h. Summed up: (§1)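 Mycoplasma-free KB-3-1 and vinblastine-selected KB-V1 (passages 5-15, no vinblastine pressure) in DMEM/10% FBS, 37 °C, 5% CO2. Seeded 4 × 10^3 (KB-3-1) or 7 × 10^3 (KB-V1) cells/well, 24 h preincubation, then 48 h with compounds (DMSO ≤0.25%). MTS/PMS read at 492 nm after ~50 min; six repeats per concentration, IC50 from ≥3 independent determinations on different passages.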

Test [4] in a line: Cytotoxicity against multidrug-resistant human KBV1 cells after 48 hrs by MTS/PMS assay. It is filed as functional, cell-based. As to conditions: KB-V1, 48 h. Summed up: as §1
The subject of test [5] is PBMC. Description: Inhibition of phytohemagglutininin A-stimulated human PBMC proliferation assessed as decrease in [14C]thymidine incorporation. It is filed as functional, cell-based.
The nature of test [6]: Resistance index, ratio of IC50 for multidrug-resistant human KBV1 cells to IC50 for drug-sensitive human KB-3-1 cells. It is filed as functional.

With `C[C@H]1COC2=C1C(=O)C(=O)c1c2ccc2c1[C@H](O)CCC2(C)C`, the IC50 worked out at 46.7 µM in test [1]; 26.9 µM in test [2]; 5 µM in test [3]; 5.6 µM in test [4]; 16 µM in test [5].

Consider `CC(C)C1=Cc2ccc3c(c2C(=O)C1=O)C(=O)CCC3(C)C`, for which the IC50 in test [1] was 17.9 µM; in test [2] it was 13 µM; in test [3], 46.6 µM; in test [4], 47.8 µM; in test [5], 44.6 µM.

As for `C[C@H]1COC2=C1C(=O)C(=O)c1c2ccc2c1C(=O)CCC2(C)C`, the figures for the IC50 in test [1], in test [2] and in test [5] were 25.7 µM, 17.6 µM and 12.4 µM, respectively.

Turning to `C[C@@H]1[C@H](O)[C@@H](C)/C=C/C=C/C=C/C=C/C=C/C=C/C=C/[C@H](O[C@@H]2O[C@H](C)[C@@H](O)[C@H](N)[C@@H]2O)C[C@@H]2O[C@](O)(C[C@@H](O)C[C@@H](O)[C@H](O)CC[C@@H](O)C[C@@H](O)CC(=O)O[C@H]1C)C[C@H](O)[C@H]2C(=O)O` [AMPHOTERICIN B], the IC50 in test [1] was 0.16 µM.

As for `C[C@H]1COC2=C1C(=O)C(=O)c1c2ccc2c1CCCC2(C)C` [CRYPTOTANSHINONE], the IC50 in test [1] was 18.4 µM; in test [2], 12.5 µM; in test [3], 6.9 µM; in test [4], 7.5 µM; in test [5], 37.4 µM.

With `COC(=O)c1ccccc1-c1c2ccc(=N)cc-2oc2cc(N)ccc12.Cl` [RHODAMINE123], the values for the IC50 in test [3] and in test [4] were 1.6 µM and above 500 µM, respectively. The “Ratio IC50” value in test [6] was determined as 500.

In the case of `CC[C@]1(O)C[C@@H]2CN(CCc3c([nH]c4ccccc34)[C@@](C(=O)OC)(c3cc4c(cc3OC)N(C)[C@H]3[C@@](O)(C(=O)OC)[C@H](OC(C)=O)[C@]5(CC)C=CCN6CC[C@]43[C@@H]65)C2)C1` [VINBLASTINE], in test [6], the “Ratio IC50” value was 210.

As usually defined, the IC50 is the concentration that gives 50% inhibition.
